The structures appear in SMILES notation. Several values for one entry are separate records, joined by “and”; a condition that tells them apart may be missing. Equal entries are not always repeated.

Series [1] in a line: Octanol-phosphate buffer partition coefficient, log P of the compound. It counts as physicochemical. A digest of the protocol:
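About 555 kBq of purified tracer was added to 2 mL n-octanol and 2 mL 0.025 M sodium phosphate pH 7.4. The mixture was vortexed 2 min at room temperature and centrifuged 5 min at 1837 g. Aliquots of each phase were weighed and gamma counted. P was taken as cpm/mL in octanol over cpm/mL in buffer, after density correction. At least triplicate.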

Series [2] in a line: Biodistribution in NMRI mouse urine at 37 MBq/ml, iv after 2 mins. The settings on record: in vivo. It counts as ADME, organism-based. A digest of the protocol:
(§1)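 Male NMRI mice under isoflurane received 0.1 mL of about 37 MBq/mL tracer iv in saline (ethanol <10%). Decapitated at 2 or 60 min, n = 4 per time point. Radioactivity counted in a NaI(Tl) well counter and expressed as %ID, i.e. cpm in organ over total cpm recovered. Mean ± SD.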

For series [3], the system named is Kidney. Kind of series: Biodistribution in NMRI mouse kidney assessed per gram of tissue at 37 MBq/ml, iv after 2 mins. It counts as ADME, organism-based. The settings on record: in vivo. A digest of the protocol:
(§2)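 Male NMRI mice (35–45 g), isoflurane-anaesthetised (2.5% in O2), given 0.1 mL tracer at about 37 MBq/mL in 0.9% NaCl (ethanol <10%) via tail vein. Killed by decapitation at 2 or 60 min p.i., n = 4 per time point. Blood and organs weighed, gamma counted and background corrected. Expressed as %ID/g; blood mass taken as 7% of body mass. Mean ± SD.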

Series [4] deals with Liver. Kind of series: Biodistribution in NMRI mouse liver assessed per gram of tissue at 37 MBq/ml, iv after 2 mins. It counts as ADME, organism-based. The settings on record: in vivo. The method, boiled down:
as §2

The subject of series [5] is Stomach. Kind of series: Biodistribution in NMRI mouse stomach assessed per gram of tissue at 37 MBq/ml, iv after 2 mins. The format is ADME, organism-based. The following applies: in vivo. The method, boiled down:
as §2

The test system of series [6] is Blood. Description: Biodistribution in NMRI mouse blood assessed per gram of tissue at 37 MBq/ml, iv after 2 mins. The format is ADME, organism-based. The settings on record: in vivo. A digest of the protocol: as §2
A short description of series [7]: Biodistribution in NMRI mouse carcass at 37 MBq/ml, iv after 2 mins. It counts as ADME, organism-based. The following applies: in vivo. A digest of the protocol: as §1
Series [8] is described as follows: Biodistribution in NMRI mouse urine at 37 MBq/ml, iv after 60 mins. The format is ADME, organism-based. The settings on record: in vivo, 1 h. A digest of the protocol: as §1
Series [9] relates to Kidney. Description: Biodistribution in NMRI mouse kidney assessed per gram of tissue at 37 MBq/ml, iv after 60 mins. It counts as ADME, organism-based. The settings on record: in vivo, 1 h. A digest of the protocol: as §2
Series [10] relates to Liver. Description: Biodistribution in NMRI mouse liver assessed per gram of tissue at 37 MBq/ml, iv after 60 mins. It counts as ADME, organism-based. The settings on record: in vivo, 1 h. A digest of the protocol:
as §2

A short description of series [11]: Biodistribution in NMRI mouse spleen + pancreas assessed per gram of tissue at 37 MBq/ml, iv after 60 mins. It counts as ADME, organism-based. The settings on record: in vivo, 1 h. A digest of the protocol:
as §2

Series [12] relates to Stomach. Kind of series: Biodistribution in NMRI mouse stomach assessed per gram of tissue at 37 MBq/ml, iv after 60 mins. The format is ADME, organism-based. The settings on record: in vivo, 1 h. The method, boiled down:
as §2

Another series concerns Brain. Description: Biodistribution in NMRI mouse brain assessed per gram of tissue at 37 MBq/ml, iv after 60 mins. The format is ADME, organism-based. The settings on record: in vivo, 1 h. The method, boiled down:
as §2

For series [13], the system named is Blood. Description: Biodistribution in NMRI mouse blood assessed per gram of tissue at 37 MBq/ml, iv after 60 mins. It counts as ADME, organism-based. The following applies: in vivo, 1 h. The method, boiled down: as §2
Series [14] in a line: Biodistribution in NMRI mouse carcass at 37 MBq/ml, iv after 60 mins. The format is ADME, organism-based. The settings on record: in vivo, 1 h. The method, boiled down: as §1
A further series has as its system Plasma. Kind of series: Metabolic stability in NMRI mouse plasma assessed as drug recovery at 18 MBq, iv after 30 mins by RP-HPLC. It counts as ADME, organism-based. The settings on record: in vivo, 0.5 h. The method, boiled down:
(§3)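 NMRI mice under isoflurane received about 18 MBq tracer iv and were decapitated at 10 or 30 min, n = 2. Plasma was separated from heparinised blood by centrifugation; urine was taken at 30 min by bladder voiding and mixed with authentic compound. Both were analysed by gradient RP-HPLC, fractions gamma counted, and intact tracer was expressed as % of recovered radioactivity.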

The nature of series [15]: Metabolic stability in NMRI mouse urine assessed as drug recovery at 18 MBq, iv after 30 mins by RP-HPLC. The format is ADME, organism-based. The following applies: in vivo, 0.5 h. A digest of the protocol:
as §3

Series [16] deals with HEK293. Description: Drug uptake in human HEK293 cells assessed as radioactivity after 120 mins. The settings on record: hek293, 2 h. The format is ADME, cell-based. A digest of the protocol:
(§4)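 293T cells were lentivirally transduced with LacZ or, as control, VZV-tk, and kept in DMEM/10% FCS with 1 µg/mL puromycin. 200,000 cells per well were seeded and used after 24 h. Cells received fresh medium with 1.1 MBq tracer per well for 30–120 min at 37 °C, 5% CO2. After ice-cold PBS washes, cells were lysed; lysate and supernatant were gamma counted. Result is % radioactivity in the cell fraction, triplicate means.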

Series [17] concerns HEK293. Description: Drug uptake in human HEK293 cells assessed as radioactivity after 30 mins. The format is ADME, cell-based. The settings on record: hek293, 0.5 h. A digest of the protocol: as §4
Series [18] concerns the target Beta-galactosidase (Escherichia coli) (UniProt Q8VNN2). Kind of series: Inhibition of Escherichia coli beta-galactosidase assessed as substrate hydrolysis at 1 mg/ml after 15 mins by competitive binding assay in presence of ONPG. The settings on record: tested as the 11C-labelled form. Also noted: scale not given: the % may be the effect or the level left. The method, boiled down: (§5)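 E. coli β-gal (10 U, 149 U/mg) was incubated at 37 °C with 1 mg/mL triazole in HEPES pH 7.0 (120 mM) containing 4 mM MgSO4 and 180 mM NaCl. ONPG (1 mg in 1 mL HEPES solution) was then added. Samples taken 15 and 90 min later were analysed by RP-HPLC with UV detection.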

The target is the same in series [19]. Description: Inhibition of Escherichia coli beta-galactosidase assessed as substrate hydrolysis at 1 mg/ml after 90 mins by competitive binding assay in presence of ONPG. Also on record: scale not given: the % may be the effect or the level left. The settings on record: tested as the 11C-labelled form. The method, boiled down:
as §5

Series [20] deals with Beta-galactosidase (Escherichia coli) (UniProt P00722). Description: Inhibition of beta-galactosidase.
Beta-galactosidase (Escherichia coli) (UniProt P00722), sequence (P00722 whole entry, looked up): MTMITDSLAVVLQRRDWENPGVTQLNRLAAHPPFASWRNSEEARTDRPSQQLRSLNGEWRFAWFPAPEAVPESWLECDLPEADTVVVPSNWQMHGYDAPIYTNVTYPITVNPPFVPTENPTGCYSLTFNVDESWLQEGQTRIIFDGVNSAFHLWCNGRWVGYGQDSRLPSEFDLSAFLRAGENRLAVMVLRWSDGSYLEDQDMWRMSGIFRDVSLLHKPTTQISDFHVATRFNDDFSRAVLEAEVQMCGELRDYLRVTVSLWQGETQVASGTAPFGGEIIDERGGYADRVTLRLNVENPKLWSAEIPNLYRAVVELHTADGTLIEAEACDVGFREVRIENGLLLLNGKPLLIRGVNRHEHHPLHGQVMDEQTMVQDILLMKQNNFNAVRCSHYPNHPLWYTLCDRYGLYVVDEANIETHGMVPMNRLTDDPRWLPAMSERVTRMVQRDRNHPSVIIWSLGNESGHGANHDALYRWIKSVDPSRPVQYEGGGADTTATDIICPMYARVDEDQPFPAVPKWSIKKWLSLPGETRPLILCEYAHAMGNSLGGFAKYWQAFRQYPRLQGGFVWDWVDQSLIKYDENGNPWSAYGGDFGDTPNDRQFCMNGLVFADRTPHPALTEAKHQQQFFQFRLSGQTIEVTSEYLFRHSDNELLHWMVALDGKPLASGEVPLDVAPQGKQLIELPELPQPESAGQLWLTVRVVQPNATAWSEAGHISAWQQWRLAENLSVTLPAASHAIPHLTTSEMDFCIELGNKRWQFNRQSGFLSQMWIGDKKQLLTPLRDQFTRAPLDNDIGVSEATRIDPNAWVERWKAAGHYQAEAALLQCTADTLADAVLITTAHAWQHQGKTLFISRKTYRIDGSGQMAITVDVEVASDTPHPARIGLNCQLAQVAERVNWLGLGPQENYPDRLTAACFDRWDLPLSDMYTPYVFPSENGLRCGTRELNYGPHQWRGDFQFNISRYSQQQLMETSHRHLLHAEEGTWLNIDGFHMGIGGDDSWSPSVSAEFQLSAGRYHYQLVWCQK

Beta-galactosidase (Escherichia coli) (UniProt Q8VNN2), sequence (Q8VNN2 whole entry, looked up): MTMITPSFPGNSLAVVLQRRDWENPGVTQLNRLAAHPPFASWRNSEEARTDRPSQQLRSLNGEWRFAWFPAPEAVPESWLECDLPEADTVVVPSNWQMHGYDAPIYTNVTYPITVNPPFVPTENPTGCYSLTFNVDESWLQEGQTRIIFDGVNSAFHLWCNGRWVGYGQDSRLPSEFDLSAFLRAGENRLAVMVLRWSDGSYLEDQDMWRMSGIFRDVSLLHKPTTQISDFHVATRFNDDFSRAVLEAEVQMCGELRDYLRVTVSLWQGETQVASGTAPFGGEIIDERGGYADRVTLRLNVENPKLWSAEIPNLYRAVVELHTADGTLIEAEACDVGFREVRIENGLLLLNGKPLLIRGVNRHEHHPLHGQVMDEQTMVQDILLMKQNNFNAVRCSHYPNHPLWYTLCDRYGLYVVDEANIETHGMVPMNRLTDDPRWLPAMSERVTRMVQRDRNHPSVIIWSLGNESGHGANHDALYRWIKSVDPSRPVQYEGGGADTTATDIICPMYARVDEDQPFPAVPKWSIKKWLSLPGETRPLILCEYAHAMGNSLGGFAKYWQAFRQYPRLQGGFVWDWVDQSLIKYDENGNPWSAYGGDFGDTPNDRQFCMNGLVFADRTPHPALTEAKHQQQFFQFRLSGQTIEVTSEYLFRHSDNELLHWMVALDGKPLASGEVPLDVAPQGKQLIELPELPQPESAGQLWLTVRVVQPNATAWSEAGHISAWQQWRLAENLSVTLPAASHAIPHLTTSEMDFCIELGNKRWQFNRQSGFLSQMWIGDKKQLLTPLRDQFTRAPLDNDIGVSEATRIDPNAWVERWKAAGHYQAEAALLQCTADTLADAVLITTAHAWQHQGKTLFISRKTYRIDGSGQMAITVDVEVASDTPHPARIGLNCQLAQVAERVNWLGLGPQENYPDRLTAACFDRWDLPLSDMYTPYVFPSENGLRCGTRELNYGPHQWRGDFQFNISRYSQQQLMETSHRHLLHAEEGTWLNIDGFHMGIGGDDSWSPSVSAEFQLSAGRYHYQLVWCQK

In general, logP refers to the decadic logarithm of the partition coefficient of the neutral form, usually between octanol and water. On to `[11CH3]Oc1ccc2cc(-c3cn([C@@H]4O[C@H](CO)[C@H](O)[C@H](O)[C@H]4O)nn3)ccc2c1`, for which the logP in [1] came out at 1.4. For the same compound, the Drug uptake is 0.1 %ID in series [2]; 7.2 %ID and 5.7 %ID in the series with Kidney [3]; 12.1 %ID and 25.8 %ID with Liver [4]; 1.1 %ID and 0.9 %ID in the series with Stomach [5]; 50.9 %ID and 18.6 %ID with Blood [6]; 34.3 %ID in [7]. In addition, the Drug uptake in series [8] is 2.8 %ID; with Kidney [9], 1 %ID and 1.4 %ID; in the series with Liver [10], 7.1 %ID and 3.4 %ID; in series [11] it was 0.4 %ID and 1.2 %ID; with Stomach [12], 0.4 %ID and 0.2 %ID; with Brain, 0 %ID and 0.2 %ID. The Drug uptake in the series with Blood [13] is 4.2 %ID and 1.6 %ID; in series [14], 12.2 %ID; in the series with HEK293 [16], 1.4%; in the series on HEK293 [17] it was 0.6%. Further, the Stability entry (with Plasma; in series [15]) was “Stable” each time.
Take `[11CH3]Oc1ccc(-c2cn([C@@H]3O[C@H](CO)[C@H](O)[C@H](O)[C@H]3O)nn2)cc1`: the lipophilicity (logP) in series [1] was -0.1. Also, the Drug uptake in [2] was 3.1 %ID; in the series with Kidney [3], 16.1 %ID and 19.3 %ID; in the series on Liver [4], 18.7 %ID and 8.7 %ID; in the series on Stomach [5] it was 0.9 %ID and 1.5 %ID; in series [7] it was 38.1 %ID; in series [8], 47.5 %ID. Besides, the Drug uptake was 4 %ID and 4.4 %ID in the series on Kidney [9]; 13.4 %ID and 6.3 %ID in the series on Liver [10]; 0.6 %ID and 1.7 %ID in series [11]; 0.9 %ID and 1.4 %ID with Stomach [12]; 0 %ID and 0.3 %ID with Brain; 19.6 %ID in [14]. The Drug uptake with HEK293 [16] was 0.4%. The Stability entry (with Plasma; in series [15]) was “Stable” each time.
As for `COc1ccc(-c2cn([C@@H]3O[C@H](CO)[C@H](O)[C@H](O)[C@H]3O)nn2)cc1`, the values for the Activity in series [18] and in [19] were 40% and 70%, respectively.
Broadly, the Ki is a dissociation constant, usually derived from enzyme kinetics or from competition with a known ligand. Take `OC[C@H]1O[C@@H](n2cc(-c3ccccc3)nn2)[C@H](O)[C@@H](O)[C@H]1O`: affinity in [20] was put at a Ki of 330 µM.
